Columns and labels:
[1] = biological target: T1, Histone deacetylase (Homo sapiens) (UniProt Q13547+O15379+Q9UBN7+Q92769+Q9UQL6+Q8WUI4+Q9BY41+Q96DB2+P56524+Q9UKV0+Q969S8); assay: Inhibition of human HDAC in HeLa cells at 5 uM; assay type: cell-based
HCT-116 [2] = assay: Cytotoxicity against human HCT116 cells assessed as cell viability after 96 hrs by MTS reduction assay; assay type: functional, cell-based; conditions: HCT-116, 96 h
HCT-116 [3] = assay: Increase in acetylated alpha tubulin level in human HCT116 cells at 10 uM after 24 hrs relative to control; assay type: functional
Method in brief: (§1)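 HCT116 cells adhered overnight, then exposed to 10 μM compound for 24 h. Cells lysed in HEPES pH 7.9/NaCl/Triton buffer with protease inhibitors at 4 °C. 30 μg total protein per lane run on 10% Bis-Tris gels and blotted with antibodies to AcH3, AcH4, p21waf1 or acetylated α-tubulin, with α-actin also probed. Infrared fluorescent secondaries used for quantification; single determinations reported as fold increase.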

[4] = biological target: Histone deacetylase 3 (Homo sapiens) (UniProt O15379); assay: Inhibition of human recombinant HDAC3; conditions: concentration not given here
Histone deacetylase 3 (Homo sapiens), sequence (O15379 whole entry): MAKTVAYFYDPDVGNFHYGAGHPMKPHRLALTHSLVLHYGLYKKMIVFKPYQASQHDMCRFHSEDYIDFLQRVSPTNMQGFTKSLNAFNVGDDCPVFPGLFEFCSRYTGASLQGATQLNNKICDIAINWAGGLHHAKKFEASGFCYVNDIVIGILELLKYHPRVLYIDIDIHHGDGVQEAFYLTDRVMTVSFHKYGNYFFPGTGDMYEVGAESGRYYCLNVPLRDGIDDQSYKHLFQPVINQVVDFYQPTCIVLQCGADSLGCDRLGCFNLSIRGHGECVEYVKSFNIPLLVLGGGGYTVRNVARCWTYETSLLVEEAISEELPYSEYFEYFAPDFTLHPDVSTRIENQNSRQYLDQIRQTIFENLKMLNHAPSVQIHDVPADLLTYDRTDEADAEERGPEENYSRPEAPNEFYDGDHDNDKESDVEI

HCT-116 [5] = assay: Increase in p21waf1 re-expression in human HCT116 cells at 10 uM after 24 hrs relative to control; assay type: functional; method in brief: as §1
[6] = biological target: T1, Histone deacetylase (Homo sapiens); conditions: HeLa, at 1 µM
[7] = biological target: T2, Protein deacetylase HDAC6 (Homo sapiens) (UniProt Q9UBN7); assay: Inhibition of human recombinant HDAC6; conditions: concentration not given here
T2 sequence (whole entry): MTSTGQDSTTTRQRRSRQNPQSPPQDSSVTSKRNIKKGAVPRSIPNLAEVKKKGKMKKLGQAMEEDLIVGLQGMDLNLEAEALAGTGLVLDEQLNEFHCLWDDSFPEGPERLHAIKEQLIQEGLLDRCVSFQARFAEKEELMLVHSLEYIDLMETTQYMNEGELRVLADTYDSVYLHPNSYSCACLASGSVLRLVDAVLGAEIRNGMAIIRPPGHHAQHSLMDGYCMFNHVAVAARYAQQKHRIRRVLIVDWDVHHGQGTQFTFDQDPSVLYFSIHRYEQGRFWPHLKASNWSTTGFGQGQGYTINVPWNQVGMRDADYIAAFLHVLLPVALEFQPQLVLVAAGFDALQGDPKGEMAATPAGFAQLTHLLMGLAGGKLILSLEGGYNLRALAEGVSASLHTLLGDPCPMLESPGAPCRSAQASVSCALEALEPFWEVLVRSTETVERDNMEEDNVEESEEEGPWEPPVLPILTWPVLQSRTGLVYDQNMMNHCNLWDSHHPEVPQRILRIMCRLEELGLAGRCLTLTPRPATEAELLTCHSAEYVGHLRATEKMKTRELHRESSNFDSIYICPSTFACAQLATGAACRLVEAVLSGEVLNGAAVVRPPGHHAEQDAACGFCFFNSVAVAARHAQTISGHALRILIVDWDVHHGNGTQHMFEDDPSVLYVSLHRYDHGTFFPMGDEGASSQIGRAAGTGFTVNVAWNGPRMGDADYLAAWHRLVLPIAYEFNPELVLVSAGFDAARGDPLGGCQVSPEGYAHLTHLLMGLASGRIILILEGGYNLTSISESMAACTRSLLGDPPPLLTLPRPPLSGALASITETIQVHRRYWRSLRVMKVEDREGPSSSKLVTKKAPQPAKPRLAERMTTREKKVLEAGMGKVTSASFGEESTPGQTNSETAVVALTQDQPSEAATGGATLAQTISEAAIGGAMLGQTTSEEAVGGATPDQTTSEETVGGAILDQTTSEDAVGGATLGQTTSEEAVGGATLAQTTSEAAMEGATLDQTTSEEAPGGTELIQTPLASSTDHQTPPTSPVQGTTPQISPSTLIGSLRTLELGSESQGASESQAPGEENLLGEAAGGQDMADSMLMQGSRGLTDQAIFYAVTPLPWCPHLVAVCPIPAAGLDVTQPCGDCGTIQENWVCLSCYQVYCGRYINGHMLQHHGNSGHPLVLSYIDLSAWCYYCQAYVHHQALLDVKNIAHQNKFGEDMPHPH

HCT-116 [8] = assay: Increase in acetylated histone H4 level in human HCT116 cells at 10 uM after 24 hrs relative to control; assay type: functional; method in brief: as §1
HCT-116 [9] = assay: Increase in acetylated histone H3 level in human HCT116 cells at 10 uM after 24 hrs relative to control; assay type: functional; method in brief: as §1
[10] = Inhibition of [14C]spermidine uptake at human polyamine transporter in ML1 cells; assay type: cell-based
Method in brief: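 Competition for 14C-spermidine uptake in ML-1 acute myelogenous leukemia cells. Concentration-dependent spermidine uptake measured in the presence of 0.0, 10.0, 25.0 and 50.0 μM test compound.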

HCT-116 [11] = assay: Cytotoxicity against human HCT116 cells assessed as cell viability after 96 hrs by MTS reduction assay in presence of diamine oxidase inhibitor aminoguanidine; assay type: functional, cell-based; conditions: HCT-116, 96 h
Method in brief: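 HCT116 cells in McCoy's 5A with 10% fetal calf serum, 37 °C, 5% CO2; 3000 cells/well seeded in triplicate and attached overnight. Medium replaced with fresh medium containing a range of compound concentrations for 96 h. CellTiter 96 One Solution MTS added for 1.5 h at 37 °C, absorbance read at 490 nm. Two separate experiments averaged to give IC50.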

[12] = biological target: T1, Histone deacetylase (Homo sapiens); assay: Inhibition of human HDAC at 1 uM

inhibition [1]	inhibition [4]	inhibition [6]	inhibition [7]	inhibition [12]	SMILES	IC50 (HCT-116 [2])	Fold change (HCT-116 [3])	Fold change (HCT-116 [5])	Fold change (HCT-116 [8])	Fold change (HCT-116 [9])	Ki [10]	IC50 (HCT-116 [11])
66.7%	–	–	–	–	Nc1ccccc1NC(=O)c1ccc(CNC(=O)CCCCCCC(=O)NCCCNCCCCNCCC(c2ccccc2)c2ccccc2)cc1	> 100 µM	–	–	–	–	–	–
51.2%	1.3%	30.8%	11.7%	–	CC(C)(C)c1ccc(CNCCCCNCCCNC(=O)CCCCCCC(=O)NCc2ccc(C(=O)Nc3ccccc3N)cc2)cc1	> 100 µM	2.27	2.55	1.12	1.19	–	–
–	–	2%	–	–	CN(C)c1ccc(CN(CCCNCCCCNCc2ccc(C(C)(C)C)cc2)C(=O)CCCCC(=O)NO)cc1	–	–	–	–	–	–	–
–	–	71.3%	–	–	O=C(CCCCC(=O)NCCCNCCCCNCc1ccccc1-c1ccccc1)NO	> 100 µM	89.01	2.01	17.4	3.34	–	–
–	–	55.2%	–	–	O=C(CCCCCCC(=O)NCCCNCCCNCCCNCCC(c1ccccc1)c1ccccc1)NO	> 100 µM	–	–	–	–	–	–
–	–	88.7%	–	–	CC(C)(C)c1ccc(CNCCCCNCCCNC(=O)CCCCCCCC(=O)NO)cc1	> 100 µM	11.99	0.61	3.25	0	–	–
37.4%	–	28%	–	–	CC(C)(C)c1ccc(CNCCCCNCCCNC(=O)CCCC(=O)NCc2ccc(C(=O)Nc3ccccc3N)cc2)cc1	> 100 µM	–	–	–	–	7.7 µM	–
–	–	38.6%	–	–	O=C(CCCCCCC(=O)NCCCNCCCCNCc1ccccc1-c1ccccc1)NO	> 100 µM	36.3	1.64	7.82	5.19	–	–
–	–	16.5%	–	–	O=C(CCCCCCC(=O)NCCCNCCCCNCCSc1ccccc1)NO	> 100 µM	101.36	1.98	11.68	0	–	–
–	–	58.6%	–	58.6%	CN(C)c1ccc(CN(CCCNCCCCN)C(=O)CCCCCCC(=O)NO)cc1	38.6 µM	6.07	0.49	1.95	0	–	> 100 µM
–	–	46.7%	–	–	CN(C)c1ccc(CNCCCCNCCCNC(=O)CCCCCCC(=O)NO)cc1	> 100 µM	6.76	0.46	1.36	0	–	–
–	99.1%	–	99.7%	–	CC(C)(C)c1ccc(CNCCCCNCCCNC(=O)CCCCCC(=O)NO)cc1	> 100 µM	253.25	2.33	20.84	21.49	–	–
–	–	41.4%	–	–	CC(C)c1ccc(CNCCCCNCCCNC(=O)CCCCCCC(=O)NO)cc1	> 100 µM	11.98	0.86	4.74	0	–	–
–	–	6.7%	–	–	O=C(CCCCC(=O)NCCCNCCCCNCCSc1ccccc1)NO	> 100 µM	72.9	2.56	12.06	2.38	–	–
–	–	73.9%	–	–	O=C(CCCCCCCCC(=O)NCCCNCCCCNCCC(c1ccccc1)c1ccccc1)NO	> 100 µM	1.97	0.41	0.95	0	–	–
–	–	54.6%	–	–	O=C(CCCCCCCC(=O)NCCCNCCCCNCCC(c1ccccc1)c1ccccc1)NO	> 100 µM	–	–	–	–	–	–
–	–	46.3%	–	–	O=C(CCCCCC(=O)NCCCNCCCCNCCC(c1ccccc1)c1ccccc1)NO	> 100 µM	–	–	–	–	–	–
–	–	15.9%	–	–	CC(C)c1ccc(CNCCCCNCCCNC(=O)CCCCC(=O)NO)cc1	> 100 µM	75.7	3.01	14.22	3.76	–	–

Source: ChEMBL document CHEMBL1144711, “Polyaminohydroxamic acids and polyaminobenzamides as isoform selective histone deacetylase inhibitors” (J Med Chem, 2008)
